Results as given in PMC2857556 (Cytoskeleton (Hoboken, N.J.), 2010).
Like-named read-outs stand apart in the source and are kept apart here. No end group written: not given here.

How the values were obtained:
G-actin = assay: Interaction of WH2 peptides with G-actin; assay type: binding
F-actin [1] = assay: F-actin co-sedimentation; assay type: binding; conditions: co-sedimentation assays, data not shown
[2] = system: Cof1-bound ADP-actin monomers; assay: Nucleotide exchange on Cof1-bound ADP-actin monomers; assay type: biochemical, rabbit
Procedure, shortened: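 Rabbit muscle ADP-actin (2 μM) was kept in G-buffer without ATP (10 mM Tris pH 7.5, 0.2 mM CaCl2, 0.2 mM DTT). It was mixed with 20 mM Tris pH 8.0, 50 mM NaCl, alone or containing Cof1 and/or varying full-length Srv2 (yeast profilin from E. coli where used), then added to ε-ATP. The fluorescence rise at 350/410 nm was monitored for at least 600 s.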

F-actin [3] = assay: Pi release assay of steady state actin filament turnover in the presence of Cof1; assay type: biochemical, rabbit; conditions: 8 μM actin, 25°C
Procedure, shortened: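 Cof1 and full-length Srv2 were premixed with 2 mM MgCl2, 0.5 mM ATP, 50 mM KCl, 0.2 mM MESG and 0.1 units PNP. Rabbit muscle actin monomers were added to start polymerization. Once the reaction reached steady state, Pi release was read for 15 min. After path-length correction, steady-state slopes were obtained by linear fit.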

[4] = Fluorescence-monitored urea denaturation; assay type: physicochemical
Procedure, shortened: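 Full-length 6xHis-tagged wild type and mutant Srv2 were expressed in E. coli BL21-RP (DE3), purified by IMAC then Superose 6 gel filtration in 20 mM Tris pH 8.0, 50 mM NaCl, 1 mM DTT, and stored at -80°C. Unfolding was followed by fluorescence as a function of urea concentration, with fluorescence normalized.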

actin = assay: Steady state actin critical concentration; assay type: biochemical; conditions: for steady state critical concentration for actin assembly (Cc): saturating Srv2 or WH2 peptide, actin alone Cc = 0.21
[5] = biological target: Rabbit skeletal muscle actin, monomeric (G-actin) (rabbit) (UniProt P68135); assay: inhibition of nucleotide exchange on actin
[6] = biological target: Rabbit skeletal muscle actin, monomeric (G-actin) (rabbit) (UniProt P68135); assay: inhibition of nucleotide exchange on actin; remark: listed apart in the source
NBD-labeled G-actin = conditions: ref Mattila et al., 2004; cited from earlier work

## 306-349: WH2 domain-containing peptide of Srv2, a.a. 306-349 (GIGAVFAELNQGENITKGLKKVDKSQQTHKNPELRQSSTVSSTG; UniProt P17555 306-349, looked up, fragment)
G-actin
  interaction with G-actin (in words): both WH2 peptides interacted with G-actin
F-actin [1]
  binding affinity for F-actin (in words): Neither WH2 peptide showed any detectable binding affinity for F-actin

## Srv2-WT: full-length 6xHis-tagged wild type yeast Srv2/CAP protein purified from E. coli
[2]; 2 μM ADP-G-actin, 5 μM Cof1, 25°C (Fig. 7A)
  Srv2 concentration of peak effect on nucleotide exchange rate: 300 to 400 nM
F-actin [3]; 4 μM Cof1, 0-500 nM protein
  effect on actin turnover (Pi release) (in words): increased the rate of turnover in a concentration-dependent manner
F-actin [3]; 4 μM Cof1, Srv2 0-500 nM, 360 nm (Fig. 8A)
  rate increase of actin turnover (Pi release), peak: 4 fold
[4]
  folding / stability by urea denaturation (in words): folded correctly
  urea concentration of unfolding: ~ 5 M urea
actin; data not shown
  steady state critical concentration for actin assembly (Cc): 2.4 µM
actin; versus actin alone, data not shown
  increase of critical concentration versus actin alone: 10 fold

## Srv2/CAP WH2 peptide (a.a. 295-349), wild type (from UniProt P17555 295-349) (domain or fragment)
[5]
  Kd: 1500 nM
[6]
  Kd: 1400 nM

## WH2 peptide: 6xHis-tagged WH2 domain of S. cerevisiae Srv2, a.a. 295-349, purified from E. coli (TPATSSDANKGGIGAVFAELNQGENITKGLKKVDKSQQTHKNPELRQSSTVSSTG; also: 6xHis tag, end not given here)
G-actin
  interaction with G-actin (in words): both WH2 peptides interacted with G-actin
actin; actin + WH2 versus actin alone
  effect on steady state critical concentration (in words): did not alter the steady state critical concentration for actin assembly
actin; data not shown
  steady state critical concentration for actin assembly (Cc): 0.26 µM
F-actin [1]
  binding affinity for F-actin (in words): Neither WH2 peptide showed any detectable binding affinity for F-actin

B1: fragment of Srv2/CAP containing the WH2 domain (a.a. 253-373): purified fragment of Srv2/CAP from an earlier study (Mattila et al., 2004) (protein, UniProt P17555 253-373, looked up, fragment)
chain: MAQSTKNTGATSSPSPASATAAPAPPPPPPAPPASVFEISNDTPATSSDANKGGIGAVFAELNQGENITKGLKKVDKSQQTHKNPELRQSSTVSSTGSKSGPPPRPKKPSTLKTKRPPRKE
NBD-labeled G-actin
  binding affinity for NBD-labeled G-actin (in words): no detectable binding affinity for NBD-labeled G-actin

B2: profilin: Yeast profilin (Pfy1) purified from E. coli (protein, UniProt P07274 1-126, looked up)
Profilin: MSWQAYTDNLIGTGKVDKAVIYSRAGDAVWATSGGLSLQPNEIGEIVQGFDNPAGLQSNGLHIQGQKFMLLRADDRSIYGRHDAEGVVCVRTKQTVIIAHYPPTVQAGEATKIVEQLADYLIGVQY
[2]; 2 μM ADP-G-actin, 5 μM Cof1, 50 μM ε-ATP, 25°C
  effect on nucleotide exchange on Cof1-bound ADP-actin, protein alone (in words): no detectable activity
[2]; 5 μM yeast profilin with 400 nM full-length Srv2-WT, 5 μM Cof1 (Fig. 7F)
  effect of profilin on Srv2-WT promotion of nucleotide exchange (in words): does not enhance Srv2’s effects
